≈ marks a conversion by molar mass, not a printed value. Calls of active or inactive are those of the source. The rule behind the calls is not given here.

In general, CC50 refers to the concentration giving 50% cytotoxicity. What is called EC50 is the concentration needed to bring the measured effect to its halfway point. Broadly, the solubility (thermodynamic) is the concentration in solution at equilibrium with solid.

Data set [1] in a line: Cytotoxicity against human H9 cells assessed as reduction in cell viability after 7 days by MTT assay. It is filed as cell-based. The essentials: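 MTT viability assay. H9 at 4×10^4 cells/well or PHA-stimulated PBMCs at 5×10^5 cells/well were incubated with serially diluted compound at 37 °C, 5% CO2 for seven days before MTT read-out. CC50 was calculated; mean ± standard deviation of three separate experiments.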

Data set [2] concerns Human immunodeficiency virus 1. The data set can be described thus: Antiviral activity against HIV1 subtype B NL4-3 infected in human H9 cells assessed as reduction in p24 level after 7 days by ELISA. The format is functional, cell-based. Particulars: Human immunodeficiency virus 1, subtype B NL4-3, H9, 168 h. The essentials:
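H9 cells infected with NL4-3 at MOI 0.03 for 2 h, washed three times, then seeded at 4×10^4 cells/well with serially diluted compound. Incubated 7 days; supernatant p24 measured by in-house ELISA and EC50 calculated. Three separate experiments, mean ± standard deviation.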

Data set [3] is described as follows: Therapeutic index, ratio of CC50 for human H9 cells to EC50 for HIV1 subtype B NL4-3 infected in human H9 cells. The essentials:
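Ratio of CC50 to EC50, both measured in H9 cells: MTT cytotoxicity over seven days, and p24 ELISA after 7 days of NL4-3 infection at MOI 0.03.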

Data set [4] concerns Human immunodeficiency virus 1. The data set can be described thus: Inhibition of HIV1 Vif expressed in TREX-hVif-15 cells co-expressing EYFP-N1-tagged human A3G assessed as reduction in Vif-mediated A3G degradation at 5 to 20 ug/ml after 48 hrs by flow cytometry. It is filed as cell-based. A digest of the protocol: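 TREX-hvif-15 cells, in which Vif is under Tet-On control, were plated at 2×10^5 cells/well and grown overnight. At about 80% confluence they were transfected with EYFP-N1-hA3G. After 6 h the cells were washed, and compounds at varied concentrations were added together with doxycycline to induce Vif. Cells were trypsin-harvested 48 h post-transfection, and EYFP-positive cells were measured by flow cytometry. The no-Vif condition was set to 100%.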

Data set [5] can be described thus: Aqueous solubility in water after 24 to 72 hrs by HPLC based shake flask method. The format is physicochemical. A digest of the protocol: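 Equilibrium shake-flask solubility: excess compound placed in water, methanol, ethanol, acetonitrile, ethyl acetate or acetone and shaken 24-72 h at 25 °C. Filtered through 0.22 μm membrane, diluted, and quantified by HPLC on a C18 column with methanol/water 70/30 mobile phase and UV 251 nm. n=3, mean ± SD.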

Regarding `COc1ccccc1NC(=O)c1c(N)cccc1Sc1ccc([N+](=O)[O-])cc1`, in data set [1], the CC50 at 168 h is 387 µM. Moreover, the EC50 in data set [2] turned out to be 1.87 µM. In addition, the “Ratio CC50/EC50” value in data set [3] amounted to 207.

Take `COc1ccccc1NC(=O)c1cscc1Sc1ccc([N+](=O)[O-])cc1`: the cytotoxic concentration (CC50) at 168 h in data set [1] worked out at 518 µM. Besides, the EC50 in data set [2] came to 51.2 µM. The “Ratio CC50/EC50” value in data set [3] was 10.1.

Regarding `COc1ccccc1NC(=O)c1ccccc1Sc1ccc([N+](=O)[O-])cc1`, the EC50 in data set [2] came to 263 µM. For the same compound, in data set [4], the inhibition entry is “Active”.

On to `COc1ccccc1NC(=O)c1c(NS(=O)(=O)c2ccccc2)cccc1S(=O)(=O)c1ccc([N+](=O)[O-])cc1`, for which the EC50 in data set [2] stood at 176 µM.

For the compound `CNc1ccc(Sc2ccc([N+](=O)[O-])cc2)c(C(=O)Nc2ccccc2OC)c1`, in data set [1], the CC50 at 168 h came to 302 µM. In addition, the EC50 in data set [2] turned out to be 240 µM. For the same compound, the “Ratio CC50/EC50” value in data set [3] was 1.26.

For `COc1ccccc1NC(=O)c1c(NS(=O)(=O)c2ccc(C)cc2)cccc1S(=O)(=O)c1ccc([N+](=O)[O-])cc1`, the 50% effective concentration (EC50) in data set [2] stood at 172 µM.

Turning to `COc1ccccc1NC(=O)c1cc(NC(C)=O)ccc1Sc1ccc([N+](=O)[O-])cc1`, in data set [1], the CC50 at 168 h was 171 µM. The EC50 in data set [2] came to 457 µM. Besides, in data set [3], the “Ratio CC50/EC50” value is on record as 0.374.

For the compound `CNc1cccc(S(=O)(=O)c2ccc([N+](=O)[O-])cc2)c1C(=O)Nc1ccccc1OC`, in data set [1], the CC50 at 168 h came to 200 µM. The EC50 in data set [2] was 278 µM.

With `COc1ccccc1NC(=O)c1c(NCCO)cccc1S(=O)(=O)c1ccc([N+](=O)[O-])cc1`, the CC50 at 168 h in data set [1] was 154 µM. Moreover, the EC50 in data set [2] is 216 µM. Besides, in data set [3], the “Ratio CC50/EC50” value came out at 0.713.

Turning to `COc1ccccc1C(=O)Nc1nc(Cl)ncc1Sc1ccc([N+](=O)[O-])cc1`, the CC50 at 168 h in data set [1] was 480 µM. For the same compound, in data set [2], the concentration for a half-maximal effect (EC50) was 54.7 µM. Also, the “Ratio CC50/EC50” value in data set [3] stood at 8.78.

As for `COc1ccccc1NC(=O)c1c(NCC(N)=O)cccc1Sc1ccc([N+](=O)[O-])cc1`, the 50% cytotoxic concentration (CC50) at 168 h in data set [1] turned out to be 35.5 µM. Besides, in data set [2], the EC50 was 41.8 µM. The “Ratio CC50/EC50” value in data set [3] is listed as 0.849.

For the compound `COc1ccccc1NC(=O)c1sccc1Sc1ccc([N+](=O)[O-])cc1`, the cytotoxic concentration (CC50) at 168 h in data set [1] was determined as 472 µM. Further, the EC50 in data set [2] was determined as 62.2 µM. Besides, the “Ratio CC50/EC50” value in data set [3] is 7.59.

`COc1ccccc1NC(=O)c1cc(Cl)ccc1Sc1ccc([N+](=O)[O-])cc1`: the CC50 at 168 h in data set [1] amounted to 483 µM. Moreover, the EC50 in data set [2] amounted to 18.3 µM. Besides, in data set [3], the “Ratio CC50/EC50” value amounted to 26.4.

As to `COc1ccccc1NC(=O)c1c(Sc2ccc([N+](=O)[O-])cc2)cccc1N1CCNCC1`, the CC50 at 168 h in data set [1] was 30.6 µM. The EC50 in data set [2] stood at 8.24 µM. The “Ratio CC50/EC50” value in data set [3] is recorded as 3.71.

As for `COc1ccccc1NC(=O)c1cc(N)ccc1Sc1ccc([N+](=O)[O-])cc1`, in data set [2], the EC50 came out at 6.63 µM.

Turning to `COc1ccccc1NC(=O)c1c(NCCO)cccc1Sc1ccc([N+](=O)[O-])cc1`, in data set [1], the CC50 at 168 h was determined as 265 µM. Moreover, the EC50 in data set [2] came out at 43.6 µM. For the same compound, the “Ratio CC50/EC50” value in data set [3] was found to be 6.08.

Regarding `COc1ccccc1NC(=O)c1c(N(C)C)cccc1S(=O)(=O)c1ccc([N+](=O)[O-])cc1`, the CC50 at 168 h in data set [1] was found to be 439 µM. Moreover, in data set [2], the EC50 turned out to be 226 µM. Also, the “Ratio CC50/EC50” value in data set [3] was 1.94.

Take `COc1ccccc1NC(=O)c1c(NCCN)cccc1Sc1ccc([N+](=O)[O-])cc1`: the EC50 in data set [2] stood at 45.4 µM.

`COc1ccccc1NC(=O)c1c(NCCN)cccc1S(=O)(=O)c1ccc([N+](=O)[O-])cc1`: the CC50 at 168 h in data set [1] worked out at 211 µM. Besides, the EC50 in data set [2] was 214 µM. For the same compound, the “Ratio CC50/EC50” value in data set [3] is given as 0.986.

Regarding `COc1ccccc1NC(=O)c1c(Sc2ccc([N+](=O)[O-])cc2)cccc1[N+](=O)[O-]`, in data set [2], the EC50 worked out at 235 µM.

With `COc1ccccc1NC(=O)c1c(NC(=O)C(N)Cc2ccccc2)cccc1S(=O)(=O)c1ccc([N+](=O)[O-])cc1` (stereo not given), in data set [1], the CC50 at 168 h was 216 µM. The EC50 in data set [2] is 1.46 µM. For the same compound, the “Ratio CC50/EC50” value in data set [3] was 148. The compound further came in with a thermodynamic solubility in data set [5] of 120 µg/mL (≈ 209 µM).

As for `COc1ccccc1NC(=O)c1c(NCCBr)cccc1Sc1ccc([N+](=O)[O-])cc1`, in data set [2], the EC50 was 221 µM.

With `COc1ccccc1NC(=O)c1cc(N(C)C)ccc1Sc1ccc([N+](=O)[O-])cc1`, the CC50 at 168 h in data set [1] worked out at 182 µM. The EC50 in data set [2] amounted to 233 µM. Moreover, the “Ratio CC50/EC50” value in data set [3] was 0.781.

For `COc1ccccc1NC(=O)c1c(N)cccc1[S+]([O-])c1ccc([N+](=O)[O-])cc1` (stereo not given), the CC50 at 168 h in data set [1] was 335 µM. In addition, the EC50 in data set [2] was determined as 10.5 µM. Moreover, the “Ratio CC50/EC50” value in data set [3] is reported as 31.9.

`COc1ccccc1NC(=O)c1c(NS(=O)(=O)c2ccc(C)cc2)cccc1Sc1ccc([N+](=O)[O-])cc1`: the CC50 at 168 h in data set [1] was found to be 364 µM. The EC50 in data set [2] was found to be 30.6 µM. The “Ratio CC50/EC50” value in data set [3] stood at 11.9.

Regarding `COc1ccccc1NC(=O)c1cc([N+](=O)[O-])ccc1Sc1ccc([N+](=O)[O-])cc1`, the EC50 in data set [2] worked out at 235 µM.

On to `COc1ccccc1NC(=O)c1cccnc1Sc1ccc([N+](=O)[O-])cc1`, for which, in data set [1], the half-maximal cytotoxic concentration (CC50) at 168 h was found to be 525 µM. Also, in data set [2], the EC50 came to 147 µM. Also, the “Ratio CC50/EC50” value in data set [3] turned out to be 3.57.

For the compound `COc1ccccc1NC(=O)c1c(N)cccc1Oc1ccc([N+](=O)[O-])cc1`, in data set [1], the 50% cytotoxic concentration (CC50) at 168 h was 202 µM. Further, the concentration for a half-maximal effect (EC50) in data set [2] was 94.6 µM. Besides, the “Ratio CC50/EC50” value in data set [3] is 2.14.

`COc1ccccc1NC(=O)c1cc(F)ccc1Sc1ccc([N+](=O)[O-])cc1`: the CC50 at 168 h in data set [1] worked out at 502 µM. The EC50 in data set [2] is 249 µM. For the same compound, the “Ratio CC50/EC50” value in data set [3] amounted to 2.02.

As for `COc1ccccc1NC(=O)c1c(NS(=O)(=O)c2ccccc2)cccc1Sc1ccc([N+](=O)[O-])cc1`, in data set [2], the half-maximal effective concentration (EC50) is 187 µM.

Turning to `COc1ccccc1NC(=O)c1c(Sc2ccc([N+](=O)[O-])cc2)cccc1N1CCOCC1`, the EC50 in data set [2] was 242 µM.

With `COc1ccccc1NC(=O)c1cc(C(F)(F)F)ccc1Sc1ccc([N+](=O)[O-])cc1`, the EC50 in data set [2] was 223 µM.

These data come from ChEMBL document CHEMBL4007447, “Synthesis, biological evaluation and molecular docking study of N-(2-methoxyphenyl)-6-((4-nitrophenyl)sulfonyl)benzamide derivatives as potent HIV-1 Vif antagonists” (Eur J Med Chem, 2017).
